# High-throughput results as filed in PubChem BioAssay.
# CHOP inh = inhibitors of CHOP promoter induction, primary screen, cell-based, unfolded protein response, luciferase reporter; AID 2732, 2010; actives 3.8% (n = 220,000); CHO-K1 CHOP-promoter luciferase, tunicamycin-induced, 15-18 h; inhibition, % at 10 µM;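 active = compounds that reduced the stress-induced luciferase reporter signal by more than about 70% of percent inhibition, limit read from the data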;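 also: 0% = tunicamycin plus vehicle and 100% = wells without tunicamycin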
# CHOP UPR activ = activators of apoptotic CHOP UPR arm, primary screen, cell-based, CHO-CHOP luciferase reporter, luminescence, uHTS; UPR activation; percent of tunicamycin response over DMSO baseline; activation, % at 10 µM; actives 0.34% (n = 330,000);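 active = at 10 µM dose, activation of 40% or more, normalized to positive control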;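 also: 100% = tunicamycin at 10 µg/mL and 0% = DMSO alone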
#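 Assay system: CHO cells with stable CHOP pathway luciferase reporter; Buffer or medium: F12 plus 10% serum; Times: 16-18 h cell attachment, then 6 h compound exposure, 37 °C; Signal: luciferase luminescence; Read-out basis: percent activation relative to tunicamycin control; Control set: tunicamycin high control, DMSO low control.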
# Tb MetRS inh = T. brucei MetRS inhibitors, primary screen, biochemical, luminescence; methionyl-tRNA synthetase (Trypanosoma brucei brucei); purified T. brucei MetRS, ATP depletion, Kinase-Glo luminescence; inhibition, % at 11.9 µM; actives 0.4% (n = 360,000);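 active = inhibition above a per-plate cutoff of the control wells' mean inhibition plus 3 SD, cut at about 5.5% in these data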;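 also: 0% = DMSO wells median and 100% = median of wells with control inhibitor compound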
#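 Material – parasite MetRS enzyme · Medium – HEPES-MgCl2-KCl buffer plus DTT, spermine, BSA, pyrophosphatase · Reagent – ATP, methionine and E. coli bulk tRNA substrates · Times – 15 min enzyme-compound preincubation, 2 h reaction, 10 min detection, 25 °C · Measured by – luminescence of leftover ATP · Evaluation – percent inhibition relative to median high and low control wells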
# V-ATPase pHluor = regulators of yeast V-ATPase proton pumping, primary screen, pHLuorin cytosolic pH fluorescence; AID 504577, 2011; S. cerevisiae; actives 0.37% (n = 350,000); response, % at 10 µM; in the data active = response mostly above about 7.3%, no sharp cut-off; inactive = mostly below about 5.4%; also: actives read high
# XBP1 UPR activ = activators of adaptive XBP1 UPR arm, primary screen, cell-based, CHO-XBP1 luciferase reporter, luminescence, uHTS | IRE1-XBP1 UPR activation; percent of tunicamycin response, DMSO as zero | activation, % at 20 µM | actives 0.33% (n = 330,000);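 active = versus positive control, 20 µM dose yields 30% or more activation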;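 also: 100% = tunicamycin at 10 µg/mL and 0% = DMSO only wells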
#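 incubation = overnight seeding at 37 °C, 6 h compound treatment at 37 °C | assay system = CHO-XBP1 cells stably carrying IRE1-XBP1-driven luciferase reporter | input = 1000 cells per well | detection = luciferase luminescence | dosing = single point, 20 µM final compound, 1% DMSO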
# Tb MetRS conf = T. brucei MetRS inhibitors, confirmation, biochemical, luminescence. shares compounds with Tb MetRS inh. T. brucei MetRS enzyme, luminescence (ATP depletion). inhibition, % at 11.9 µM. actives 93% (n = 1,400). AID 624412, 2012; in the data active = inhibition above about 7%
# Jurkat tox = Jurkat T cell cytotoxicity, cytotoxicity control for T. brucei MetRS inhibitor project, luminescence, high throughput | shares compounds with Tb MetRS inh | Jurkat cells viability, ATP luminescence | inhibition, % at 8.3 µM | actives 12% (n = 1,400) | AID 624413, 2012; in the data active = inhibition above about 15%;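 also: 0% = vehicle and 100% = reference inhibitor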
# TbMetRS FP orth = T. brucei MetRS inhibitors, orthogonal assay for T. brucei MetRS inhibitor project, biochemical, fluorescence polarization. purified T. brucei MetRS. actives 44% (n = 1,400). AID 651607, 2012. shares compounds with Tb MetRS inh. inhibition, % at 11.9 µM; in the data active = inhibition above about 17%;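 also: 0% = vehicle wells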
# The depositor's hits bear a star; . = no result shown; ! = a repeat was not active. Only a selection was taken, and hits are over-represented in it overall.
SMILES,CHOP inh,CHOP UPR activ,Tb MetRS inh,V-ATPase pHluor,XBP1 UPR activ,Tb MetRS conf,Jurkat tox,TbMetRS FP orth
COc1ccccc1CN=C1Nc2ccccc2CS1,-11.2,2.2,12.7*,0.7,3.4,31.8*,-3.5,11.1
Cc1ccc(NC(=O)c2ncn(CCCN3CCN(Cc4cccc5ccccc45)CC3)n2)cc1C,.,.,-0.3,1.3,.,.,.,.
Cc1ccc(S(=O)(=O)N2C3CCCCC3O[C@H]2CC(=O)c2cccc3ccccc23)cc1 (stereo partly drawn),.,.,-0.6,.,.,.,.,.
COc1ccccc1-c1nnc(NC(C)=O)s1,-17.4,2.2,-0.4,5.7,-0.4,.,.,.
CCC(C)[C@H]1CNC(=S)N1CCc1cccc2ccccc12 (stereo partly drawn),15.4,1.1,-0.2,2.4,-2.8,.,.,.
Cc1ccc2[nH]cc(S(=O)(=O)c3ccc(F)cc3)c(=O)c2c1,.,1.6,28.6*,0.5,-1.9,41.1*,-0.2,15.7
Cc1[nH]c2ccccc2c1C(=O)C(=O)NCCc1ccc(S(N)(=O)=O)cc1,19.1,0.6,49.7*,-5.2,0.4,65.9*,-2.7,44.6*
O=C(Nc1nc2c(Cl)cccc2s1)c1ccc(Br)o1,68.6,2.6,6.8*,-1.6,0.3,4.4,-4.9,3.8
COc1ccc(C(=O)Nc2cc(C(=O)c3ccccc3)c(C)oc2=O)cc1,-70.4,0.0,-0.3,3.4,0.5,.,.,.
CCCCC1=CC2=C(c3ccco3)C(=O)C(C)(OC(=O)c3ccc(OC)cc3)C(=O)C2=CN1c1ccc(OC)cc1 (stereo not drawn),-48.6,-1.7,-0.2,-1.8,1.2,.,.,.
COC(=O)c1ccc(COc2ccccc2/C=C(\C#N)C(=O)Nc2ccccc2C)cc1,7.7,1.8,-1.1,1.3,7.7,.,.,.
O=C(Nc1cccc2[nH]c([C@H]3C[C@H](O)[C@@H](CO)O3)nc12)NC(c1ccccc1)c1ccccc1,.,.,-0.7,.,.,.,.,.
CCc1cccc(NC(=O)Cn2cc(C=O)c3ccccc32)c1,51.8,-3.1,9.0*,1.0,0.7,18.8*,14.3,11.8
O=C(Nc1ccc(F)c(Cl)c1)C1CC(=O)n2c(nc3ccccc32)N1 (stereo not drawn),75.7*,-1.7,74.4*,3.9,-0.3,89.5*,7.2,76.2*
COc1ccccc1N1C(=O)c2ccccc2NC1c1ccc(O)cc1 (stereo not drawn),.,1.0,6.8*,-6.1,-2.7,5.4,-8.9,0.8
COc1cccc(NC(=O)c2nc3nc(C)cc(C(F)F)n3n2)c1,19.2,0.4,0.5,-1.7,-1.1,.,.,.
CCc1c(O)nc(SCC(=O)Nc2ccc(Br)cc2)n(-c2ccc(C)cc2)c1=O,.,1.6,6.4*,-0.8,-0.9,22.1*,1.2,1.6
O=C(NC1CCCCC1)N1CCCC(c2nc3ccccc3[nH]2)C1 (stereo not drawn),18.8,-0.3,9.2*,1.5,-1.6,16.2*,-2.5,9.4
O=C(NCc1cccs1)c1cccc(Nc2nc3ccc(Br)cc3[nH]2)c1,60.6,-1.5,5.7*,3.4,0.8,25.1*,0.7,21.6*
O=C(CCc1nc2ccccc2[nH]1)NCc1ccc2c(c1)OCO2,-2.6,-1.1,19.5*,0.4,-0.6,36.4*,-5.2,12.9
CCN(CCn1cccn1)C(=O)c1cc(COc2cc(C)ccc2C)on1,.,7.5,-0.3,-2.6,-2.0,.,.,.
C(=N\Nc1nc2ccccc2[nH]1)/c1ccc2c(c1)OCO2,-38.3,.,3.6,1.0,.,.,.,.
O=C(O)CC1S/C(=N/N=C/c2ccc(-c3ccc(Cl)c([N+](=O)[O-])c3)o2)NC1=O (stereo not drawn),1.2,1.0,1.1,-0.3,-0.5,.,.,.
Cc1nc(COC(=O)c2ccc(CO)cc2)cs1,-39.7,1.0,-0.5,0.2,-0.7,.,.,.
O=C(O)c1ccc(S(=O)(=O)/N=C2\C=C(Nc3ccccc3F)C(=O)c3ccccc32)cc1,.,18.8,9.2*,3.6,5.8,14.7*,90.6*,5.5
O=C(NCc1ccccc1)C(C1CC1)n1c(=O)c(-c2cc3ccccc3[nH]2)nc2ccccc21 (stereo not drawn),.,.,-0.1,.,.,.,.,.
CN(C)S(=O)(=O)c1ccc(N2CCCC2)c(C(=O)N2CCN(S(=O)(=O)c3ccc(F)c(F)c3)CC2)c1,.,.,-0.3,-0.6,.,.,.,.
OC[C@@H]1CN(Cc2ccc3c(c2)OCO3)C[C@H](n2cnc3c(NC4CCC4)ncnc32)O1,.,.,-0.1,.,.,.,.,.
CCC(=O)OC1CC(C)N(C(=O)c2ccccc2)c2ccc(C)cc21 (stereo not drawn),32.9,-1.4,0.0,7.8,-1.5,.,.,.
Brc1ccc2[nH]c3nc(SCCN4CCOCC4)nnc3c2c1,-12.7,3.7,16.3*,-3.1,5.8,33.4*,15.2*!,23.3*!
